Experimental data from ChEMBL document CHEMBL3865797, “Design, synthesis and biological evaluation of berberine-benzimidazole hybrids as new type of potentially DNA-targeting antimicrobial agents” (Eur J Med Chem, 2016).
Activity calls are given as the source filed them. The calls are words filed in the database; no cut-off is given here.

Tests used:
[1] = system: Micrococcus luteus; test: Antibacterial activity against Micrococcus luteus ATCC 4698 measured after 24 hrs by two-fold serial dilution method; format: functional; conditions: NCTC 2665, 24 h
Summary of the method: (§1)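 MIC by two-fold serial broth microdilution in 96-well plates, following NCCLS recommendations. Chloromycin, norfloxacin and fluconazole serve as reference drugs. The MIC is read as the lowest concentration that inhibits growth, in µg/mL.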

[2] = system: Candida albicans; test: Antifungal activity against Candida albicans ATCC 76615 measured after 24 hrs by two-fold serial dilution method; format: functional; conditions: ATCC 76615, 24 h; summary of the method: as §1
[3] = system: Staphylococcus aureus; test: Induction of membrane permeabilization in methicillin-resistant Staphylococcus aureus N315 at 12 times MIC by propidium iodide staining-based fluorescence analysis; format: functional
Summary of the method: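 Cells are exposed to the agent at 12 × MIC, then stained with propidium iodide. The dye enters only cells with compromised membranes and fluoresces on binding DNA, so fluorescence serves as the permeabilization read-out.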

[4] = system: Escherichia coli; test: Induction of Escherichia coli supercoiled pET-28a DNA cleavage measured at 0.1 mM after 5 hrs by agarose gel electrophoresis method
[5] = organism: Bos taurus; test: Binding affinity to calf thymus DNA assessed as increase in maximum absorption peak at 260 nm by UV-vis spectroscopy
Summary of the method: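 Absorption spectra of DNA recorded at pH 7.4 and 298 K with increasing concentrations of added agent. Absorbance at 260 nm of the complex is compared with the summed absorbance of free DNA and free agent.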

[6] = system: Pseudomonas aeruginosa; test: Antibacterial activity against Pseudomonas aeruginosa measured after 24 hrs by two-fold serial dilution method; format: functional; summary of the method: as §1
[7] = system: Salmonella typhi; test: Antibacterial activity against Salmonella typhi measured after 24 hrs by two-fold serial dilution method; format: functional, Salmonella enterica subsp. enterica serovar Typhi; conditions: Salmonella enterica
Summary of the method: (§2)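 Two-fold serial dilution in 96-well microtest plates following NCCLS guidance (micro broth dilution). Chloromycin and norfloxacin serve as positive controls. MIC is reported in µg/mL.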

[8] = system: Proteus vulgaris; test: Antibacterial activity against Bacillus proteus ATCC 13315 measured after 24 hrs by two-fold serial dilution method; format: functional; conditions: ATCC 13315, 24 h; summary of the method: as §1
[9] = system: Bacillus subtilis; test: Antibacterial activity against Bacillus subtilis measured after 24 hrs by two-fold serial dilution method; format: functional; summary of the method: as §1
[10] = Antifungal activity against Saccharomyces cerevisiae measured after 24 hrs by two-fold serial dilution method; format: functional; summary of the method: as §1
[11] = system: Staphylococcus aureus; test: Antibacterial activity against methicillin-resistant Staphylococcus aureus N315 measured after 24 hrs by two-fold serial dilution method; format: functional; conditions: N315, 24 h; summary of the method: as §2
[12] = organism: Bos taurus; test: Binding affinity to calf thymus DNA assessed as DNA intercalation by neutral red dye based UV-vis spectroscopy
[13] = organism: Bos taurus; test: Binding affinity to calf thymus DNA by UV-vis spectroscopy
[14] = Antifungal activity against Candida utilis measured after 24 hrs by two-fold serial dilution method; format: functional; conditions: Cyberlindnera jadinii; summary of the method: as §1
[15] = system: Escherichia coli; test: Antibacterial activity against Escherichia coli JM109 measured after 24 hrs by two-fold serial dilution method; format: functional; conditions: JM109, 24 h; summary of the method: as §1
[16] = system: Aspergillus flavus; test: Antifungal activity against Aspergillus flavus measured after 24 hrs by two-fold serial dilution method; format: functional; summary of the method: as §1
[17] = system: Staphylococcus aureus; test: Antibacterial activity against Staphylococcus aureus ATCC 25923 measured after 24 hrs by two-fold serial dilution method; format: functional; conditions: ATCC 25923, 24 h; summary of the method: as §1
[18] = system: Escherichia coli; test: Induction of membrane permeabilization in Escherichia coli DH52 at 12 times MIC by propidium iodide staining-based fluorescence analysis; format: functional
Summary of the method: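 Propidium iodide uptake measured by fluorescence in E. coli DH52 exposed to agent at 12 × MIC. The dye enters bacteria with compromised membranes and fluoresces on binding DNA.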

[19] = organism: Bos taurus; test: Binding affinity to calf thymus DNA assessed as hypochromic effect by UV-vis spectroscopy

**Q.** With CCCCCCCn1c(COc2c(OC)ccc3cc4[n+](cc23)CCc2cc3c(cc2-4)OCO3)nc2ccccc21.[Cl-] as the compound, how does the MIC [1] read?
**A.** 64 µg/mL

**Q.** What about the MIC80 [2] of the same compound?
**A.** 4 µg/mL

**Q.** And the Activity [3]?
**A.** Active

**Q.** And the Activity [4]?
**A.** Dose-dependent effect

**Q.** What about the Activity [5] of the same compound?
**A.** Dose-dependent effect

**Q.** And the MIC [6]?
**A.** 16 µg/mL

**Q.** And the MIC [7]?
**A.** 2 µg/mL

**Q.** What about the MIC [8] of the same compound?
**A.** 512 µg/mL

**Q.** And the MIC [9]?
**A.** 32 µg/mL

**Q.** What about the MIC80 [10] of the same compound?
**A.** 512 µg/mL

**Q.** What about the MIC [11] of the same compound?
**A.** 8 µg/mL

**Q.** What about the Activity [12] of the same compound?
**A.** Active

**Q.** What about the K [13] of the same compound?
**A.** 4.12 ×10⁴ L/mol

**Q.** What about the MIC80 [14] of the same compound?
**A.** 8 µg/mL

**Q.** What about the MIC [15] of the same compound?
**A.** 4 µg/mL

**Q.** What about the MIC80 [16] of the same compound?
**A.** 32 µg/mL

**Q.** What about the MIC [17] of the same compound?
**A.** 4 µg/mL

**Q.** And the Activity [18]?
**A.** Active

**Q.** What about the Activity [19] of the same compound?
**A.** Active
